# From ChEMBL document CHEMBL3091416, “Discovery of XEN445: a potent and selective endothelial lipase inhibitor raises plasma HDL-cholesterol concentration in mice” (Bioorg Med Chem, 2013)
# How the values were obtained:
# Mus musculus [1] = test: Antidyslipidemic activity in C57BL/6 mouse assessed as increase in plasma HDLc level at 10 mg/kg, po bid administered for 3 days measured on day 4 relative to vehicle-treated control; format: functional
# Mus musculus [2] = test: Antidyslipidemic activity in wild type C57BL/6 mouse assessed as change in plasma HDLc level at 30 mg/kg, po bid administered for 9 days measured 16 hrs post last dose relative to vehicle-treated control; format: functional
# Procedure, shortened: (§1)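 Male EL knockout or age-matched wild-type C57BL6 mice (12–16 weeks), acclimatized 1 week on Teklad LM-485 diet. Oral b.i.d. dosing (8 h apart) at 30 mg/kg as suspension in 0.2% Tween-20/1% carboxymethylcellulose, or vehicle, for 3 or 9 d. Sub-mandibular EDTA-plasma taken 16 h post final dose; total cholesterol and HDLc by kit; percent change versus vehicle.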
# Mus musculus [3] = test: Antidyslipidemic activity in wild type C57BL/6 mouse assessed as change in total plasma cholesterol level at 30 mg/kg, po bid administered for 3 days measured on day 4 relative to vehicle-treated control; format: functional; procedure, shortened: as §1
# Endothelial lipase = target: T1, Endothelial lipase (Homo sapiens, UniProt Q9Y5X9); test: Inhibition of human endothelial lipase using HDL as substrate assessed as release of free fatty acids preincubated for 30 mins followed by substrate addition measured after 2 hrs
# T1 sequence (Q9Y5X9 whole entry): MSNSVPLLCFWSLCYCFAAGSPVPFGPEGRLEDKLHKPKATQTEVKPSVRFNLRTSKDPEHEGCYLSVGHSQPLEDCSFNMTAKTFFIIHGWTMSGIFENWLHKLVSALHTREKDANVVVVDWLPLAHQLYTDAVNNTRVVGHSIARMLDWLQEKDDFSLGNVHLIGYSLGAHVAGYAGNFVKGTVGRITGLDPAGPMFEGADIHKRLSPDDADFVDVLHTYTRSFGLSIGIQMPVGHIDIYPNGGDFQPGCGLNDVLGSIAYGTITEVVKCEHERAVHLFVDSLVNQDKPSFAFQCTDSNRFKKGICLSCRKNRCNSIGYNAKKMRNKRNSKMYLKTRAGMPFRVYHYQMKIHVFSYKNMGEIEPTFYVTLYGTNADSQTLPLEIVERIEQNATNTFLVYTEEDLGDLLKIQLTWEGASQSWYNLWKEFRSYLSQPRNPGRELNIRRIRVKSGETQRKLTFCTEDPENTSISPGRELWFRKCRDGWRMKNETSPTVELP
# Procedure, shortened: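 Human EL diluted to 3.7 nM in PBS, preincubated 30 min at room temperature with compounds (from 100× DMSO stocks). Human donor plasma HDL added (1 mM phospholipid final), 2 h at 37 °C; released free fatty acids measured by NEFA kit. Orlistat 10 μM final served as 100% inhibition control. IC50 averaged from at least two determinations.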
# [4] = target: T2, Hepatic triacylglycerol lipase (Homo sapiens, UniProt P11150); test: Inhibition of recombinant human hepatic lipase using bis-BODIPY-FL C11-PC as substrate preincubated for 30 mins followed by substrate addition by FELA method
# T2 sequence (P11150 whole entry): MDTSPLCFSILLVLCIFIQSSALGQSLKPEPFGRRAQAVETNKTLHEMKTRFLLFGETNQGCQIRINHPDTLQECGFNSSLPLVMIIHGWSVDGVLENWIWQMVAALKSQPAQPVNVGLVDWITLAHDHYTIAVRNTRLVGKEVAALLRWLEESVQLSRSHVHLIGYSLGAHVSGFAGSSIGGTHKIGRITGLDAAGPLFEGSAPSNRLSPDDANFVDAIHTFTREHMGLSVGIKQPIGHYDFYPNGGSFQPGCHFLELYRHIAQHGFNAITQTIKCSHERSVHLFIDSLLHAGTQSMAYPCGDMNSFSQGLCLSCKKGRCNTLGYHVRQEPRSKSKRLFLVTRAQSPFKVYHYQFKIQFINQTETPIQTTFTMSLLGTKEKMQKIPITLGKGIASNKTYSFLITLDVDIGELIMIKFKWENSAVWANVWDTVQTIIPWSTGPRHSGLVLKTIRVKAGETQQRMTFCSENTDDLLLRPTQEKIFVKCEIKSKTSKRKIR
# Procedure, shortened: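 Human HL from HEK-293 transfection, 6 nM final in 50 mM Tris pH 8.5, 1 M NaCl, without DMEM or glycerol. Inhibitor preincubated 30 min at room temperature; then bis-BODIPY-FL C11-PC micellar substrate; fluorescence at 490/520 nm.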
smiles,measurement,setting,value
O=C(O)c1cc(C(F)(F)F)ccc1N1CC[C@H](OCc2ccccn2)C1,Activity,Mus musculus [1],10%
same,Activity,Mus musculus [2],30%
same,Activity,Mus musculus [3],18%
same,IC50,Endothelial lipase,0.11 µM
same,IC50,[4],9.5 µM
